From PMC6044781 (ACS Omega, 2017)
Where two headings read alike, the source gives them in different places.

How the values were obtained:
HEK 293T cells = experiment: MTT cell survival assay, HEK 293T; assay type: cell-based; details: Homo sapiens
How it was run: (§1)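 MTT survival assay: cells treated with increasing concentrations of test compound for 48 or 72 h at 37 °C. Medium was then replaced with fresh medium containing MTT for 4 h, formazan dissolved in DMSO, and absorbance read at 570 nm. IC50 determined at each time point.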

[1] = test system: F12T (5′-fluorescein-TAGGGTTAGGGT-3′-TAMRA) G-quadruplex; experiment: FRET melting assay, F12T; assay type: binding, human; details: 2 μM ligand; for ΔTm F12T: no competitor; for ΔTm F12TComp12: with competitor complementary strand Compl 12
How it was run: (§2)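 Dual-labelled oligos (5′-fluorescein/3′-TAMRA) at 0.25 μM in 10 mM sodium cacodylate, 0.5 mM EDTA, 25 mM KCl, pH 7.0, with or without 2 μM test compound. For competitor runs, each oligo was preincubated 24 h at 25 °C with 2 μM unlabelled complementary strand. Excitation 480 nm, emission 520 nm, read at 1 °C steps from 25 to 95 °C with 60 s equilibration per reading. ΔTm is the average of three determinations.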

HeLa cells [2] = experiment: Annexin V-FITC/PI apoptosis assay; assay type: cell-based, human; details: 1 μM, 24 h
How it was run: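 HeLa cells seeded at 2 × 10^5 per 60 mm plate and treated with test compound at 1 μM. After 24 h, cells were harvested, washed twice in PBS and resuspended at 1 × 10^6 cells/mL in kit buffer. Annexin V-FITC/PI staining for 15 min in the dark at room temperature; Annexin V–FITC labelling quantified. Values are mean ± SEM.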

duplex DNA 26-mer [3] = experiment: ITC with duplex DNA 26-mer; assay type: binding; details: for binding constant Ka × 10^6: duplex DNA 26-mer, 25 °C
How it was run: (§3)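 Isothermal titration calorimetry at 25 °C in cacodylate/EDTA/KCl buffer, pH 7.0; solutions degassed under vacuum (160 mbar, 10 min). Test compound at 4 × 10^-4 M was injected in 5–10 μL aliquots (20 s each, 240 s apart, 60 s initial delay, 381 rpm) into DNA: 22-mer and 26-mer duplex at 1.0 × 10^-5 M, 12-mer at 0.5 × 10^-5 M. Dilution heat was subtracted and data fitted to a single-site model. Ka is mean ± SD of three runs.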

h-telo 22-mer quadruplex [4] = experiment: ITC with h-telo 22-mer quadruplex; assay type: binding, human; details: for binding equilibrium constants from microcalorimetry: h-telo 22-mer quadruplex; for binding constant Ka × 10^6: h-telo 22-mer, 25 °C
How it was run: as §3

h-telo 22-mer quadruplex [5] = experiment: SPR with h-telo 22-mer; assay type: binding, human; details: for KA: h-telo 22-mer, 25 °C, error ±15%; for KA h-telo 22/KA dsDNA: selectivity 22-mer quadruplex over DNA duplex, SPR
How it was run: (§4)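 Surface plasmon resonance on streptavidin chips carrying 5′-biotin-T9-linked 22-mer telomeric or 26-mer duplex DNA, annealed at 95 °C and slowly cooled in 10 mM HEPES, 100 mM KCl, 0.005% IGEPAL, pH 7.4. Surfaces equilibrated 2 h at 20 μL/min, 25 °C. Test compound (1.0 × 10^-9 to 10^-6 M) injected for 300 s in random order; regeneration with 1 M NaCl in 50 mM NaOH. Sensorgrams fitted to a two-site model. Selectivity is the ratio of G4 to duplex binding constants. Triplicate runs, mean ± SEM.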

A549 cells = experiment: MTT cell survival assay, A549; assay type: cell-based; details: Homo sapiens
How it was run: as §1

[6] = test system: telomerase (from A549 cells); experiment: TRAP-Lig assay; assay type: biochemical, human; details: read-out: TRAP assay IC50; telomerase inhibition, ligand 1–50 μM
[7] = test system: F22T (5′-fluorescein-AGGGTTAGGGTTAGGGTTAGGG-3′-TAMRA) G-quadruplex; experiment: FRET melting assay, F22T; assay type: binding, human; details: 2 μM ligand; for ΔTm F22T: no competitor; for ΔTm F22TComp22: with competitor complementary strand Compl 22
How it was run: as §2

duplex DNA 26-mer [8] = experiment: SPR with duplex DNA 26-mer; assay type: binding; details: 25 °C, error ±15%
How it was run: as §4

h-telo 12-mer quadruplex = experiment: ITC with h-telo 12-mer quadruplex; assay type: binding, human; details: 25 °C, BMSG-SH-3: first line of two
How it was run: as §3

[9] = test system: h-telo 22-mer quadruplex (DNA, G4) AGGGTTAGGGTTAGGGTTAGGG; experiment: ITC; details: 25 mM KCl; 10 mM sodium cacodylate, 0.5 mM EDTA, pH 7.0, 25 °C
HeLa cells [10] = experiment: MTT cell survival assay, HeLa; assay type: cell-based; details: Homo sapiens
How it was run: as §1

HeLa cells [11] = experiment: Cell cycle analysis by flow cytometry; assay type: cell-based, human; details: 1 μM, 24 h; for G2/M phase arrest (G2): control 7.6%
[12] = test system: h-telo 12-mer quadruplex (DNA, G4) TAGGGTTAGGGT; experiment: ITC; details: 25 mM KCl; 10 mM sodium cacodylate, 0.5 mM EDTA, pH 7.0, 25 °C
[13] = test system: 26-mer duplex DNA (DNA, duplex) CAATCGGATCGAATTCGATCCGATTG; experiment: ITC; details: 25 mM KCl; 10 mM sodium cacodylate, 0.5 mM EDTA, pH 7.0, 25 °C
[14] = A549, 48 h, read-out: IC50 at 48 h
[15] = A549, 72 h, read-out: IC50 at 72 h

SMILES | IC50 (HEK 293T cells; 48 h, read-out: IC50 at 48 h) [µM] | IC50 (HEK 293T cells; 72 h, read-out: IC50 at 72 h) [µM] | ΔTm F12T [1] [°C] | ΔTm F12TComp12 [1] [°C] | apoptotic cells (Annexin V–FITC positive cells) (HeLa cells [2]) [%] | binding constant Ka × 10^6 (duplex DNA 26-mer [3]) | binding equilibrium constants from microcalorimetry (h-telo 22-mer quadruplex [4]) [µM] | binding constant Ka × 10^6 (h-telo 22-mer quadruplex [4]) | KA (h-telo 22-mer quadruplex [5]) | KA h-telo 22/KA dsDNA (h-telo 22-mer quadruplex [5]) | IC50 (A549 cells; [14]) [µM] | IC50 (A549 cells; [15]) [µM] | IC50 [6] [µM] | ΔTm F22T [7] [°C] | ΔTm F22TComp22 [7] [°C] | KA (duplex DNA 26-mer [8]) | Kd (duplex DNA 26-mer [8]) [µM] | binding constant Ka × 10^6 (h-telo 12-mer quadruplex) | Ka [9] | IC50 (HeLa cells [10]; 48 h, read-out: IC50 at 48 h) [µM] | also measured
CN1CCN(CCCN2C(=O)c3ccc4c5c(ccc(c35)C2=O)C(=O)N(CCCN2CCN(C)CC2)C4=O)CC1 [ALI-C3, 2,7-Bis(3-(4-methylpiperazin-1-yl)propyl)benzo[lmn][3,8]phenanthroline-1,3,6,8 (2H,7H)tetraone] | 12.2 | 8.9 | 5 ± 0.8 | 7 ± 0.5 | 35 | 0.03 ± 0.10 10^6 M^–1 | 6.35 | 6.35 ± 0.26 10^6 M^–1 | 8.7 × 10^6 M^–1 | 87.0 | 1.8 | 1.4 | > 50 | 9 ± 1.2 | 11 ± 0.6 | 0.1 × 10^6 M^–1 | 17.1 | 0.61 ± 1.82 10^6 M^–1 | 6.35 ± 0.26 × 10^6 M^-1 | 2.4 | IC50 (HeLa cells [10]; 72 h, read-out: IC50 at 72 h): 2.1 µM; G2/M phase arrest (G2) (HeLa cells [11]): 15.7%; Ka [12]: 0.61 ± 1.82 × 10^6 M^-1
CN1CCN(c2ccc3nc(-c4ccc(N5C(=O)c6ccc7c8c(ccc(c68)C5=O)C(=O)N(c5ccc(-c6nc8ccc(N9CCN(C)CC9)cc8[nH]6)cc5)C7=O)cc4)[nH]c3c2)CC1 [BBZ-ARO, 2,7-Bis(4-(6-(4-methylpiperazin-1-yl)-1H-benzo[d]imidazol-2-yl)phenyl)benzo[lmn][3,8]phenanthroline-1,3,6,8(2H,7H)-tetraone] | 77.9 | 63.4 | 13 ± 1.4 | 15 ± 0.5 | 74 | 0.05 ± 0.65 10^6 M^–1 | 8.47 | 8.47 ± 0.65 10^6 M^–1 | 9.5 × 10^7 M^–1 | 158.3 | 26.4 | 19.7 | 4.56 | 14 ± 0.5 | 16 ± 1.6 | 0.6 × 10^6 M^–1 | 36.6 | 6.63 ± 2.39 10^6 M^–1 | 8.47 ± 0.65 × 10^6 M^-1 | 24.7 | Ka [13]: 0.05 ± 0.65 × 10^6 M^-1; binding affinity (ITC) (duplex DNA 26-mer [3]; duplex DNA): 5.0 × 10^4 M^–1; affinity (ITC) (h-telo 22-mer quadruplex [4]; 22-mer quadruplex): 8.4 × 10^6 M^–1; IC50 (HeLa cells [10]; 72 h, read-out: IC50 at 72 h): 20.5 µM; sub-G1 phase accumulation (HeLa cells [11]; control 0.2%): 7.3%; G2/M phase arrest (G2) (HeLa cells [11]): 15.8%; Ka [12]: 6.63 ± 2.39 × 10^6 M^-1
CN1CCN(c2ccc3nc(CN4C(=O)c5ccc6c7c(ccc(c57)C4=O)C(=O)N(Cc4nc5ccc(N7CCN(C)CC7)cc5[nH]4)C6=O)[nH]c3c2)CC1 [BBZ-AROCH2, 2,7-Bis((6-(4-methylpiperazin-1-yl)-1H-benzo[d]imidazol-2-yl)methyl)benzo[lmn]-[3,8]-phenanthroline-1,3,6,8(2H,7H)-tetraone] | > 100 | > 100 | 8 ± 0.4 | 10 ± 1.6 | 40 | 0.88 ± 0.63 10^6 M^–1 | 3.41 | 3.41 ± 0.22 10^6 M^–1 | 1.4 × 10^6 M^–1 | 3.5 | 79.5 | 74.8 | > 50 | 7 ± 0.7 | 9 ± 0.5 | 0.4 × 10^6 M^–1 | 55.2 | 0.89 ± 0.11 10^6 M^–1 | 3.41 ± 0.22 × 10^6 M^-1 | 92.7 | Ka [13]: 0.88 ± 0.63 × 10^6 M^-1; IC50 (HeLa cells [10]; 72 h, read-out: IC50 at 72 h): 86.5 µM; G2/M phase arrest (G2) (HeLa cells [11]): 19.1%; Ka [12]: 0.89 ± 0.11 × 10^6 M^-1
